6 compounds from ChEMBL document CHEMBL3627681, “Synthesis and biological evaluation of 1,3-diaryl pyrazole derivatives as potential antibacterial and anti-inflammatory agents” (2015) can be followed below.

Values after ≈ are worked out from the molar mass of the structure shown. Some results are limits rather than exact numbers.

Assay [1] relates to Staphylococcus aureus. Briefly: Antibacterial activity against methicillin-resistant Staphylococcus aureus CCARM 3506 after 24 hrs by two-fold serial dilution method. The class given is functional. The following applies: CCARM 3506, 24 h. In short, it runs like this: (§1)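 Broth microdilution in Mueller-Hinton broth. Bacteria grown to mid-log phase, diluted 1000-fold, and inoculated at 10⁵ CFU/mL. Test compounds in DMSO, final DMSO not above 0.05%, final concentrations 64-0.5 µg/mL. Incubation 24 h at 37 °C, growth read as absorbance at 650 nm. MIC taken as the lowest concentration giving complete growth inhibition. Run three times.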

Assay [2] relates to Staphylococcus aureus. The assay is described as follows: Antibacterial activity against quinolone-resistant Staphylococcus aureus CCARM 3519 after 24 hrs by two-fold serial dilution method. The class given is functional. The settings on record: CCARM 3519, 24 h. In a few lines:
as §1

Assay [3] deals with Staphylococcus aureus. Briefly: Antibacterial activity against Staphylococcus aureus 503 after 24 hrs by two-fold serial dilution method. The following applies: Staphylococcus aureus, 503, 24 h. The assay is classed as functional. In short, it runs like this:
as §1

Assay [4] deals with Staphylococcus aureus. The assay is described as follows: Antibacterial activity against Staphylococcus aureus 209 after 24 hrs by two-fold serial dilution method. The class given is functional. The settings on record: Staphylococcus aureus, 209, 24 h. In a few lines: as §1
Assay [5] relates to Streptococcus mutans. The assay is described as follows: Antibacterial activity against Streptococcus mutans 3065 after 24 hrs by two-fold serial dilution method. The assay is classed as functional. The settings on record: Streptococcus mutans, 3065, 24 h. In short, it runs like this: (§2)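 Broth microdilution in Mueller-Hinton broth over final concentrations of 64–0.5. Bacteria were grown to mid-log phase and diluted 1000-fold, then inoculated at 10⁵ CFU/mL. Compounds were dissolved in DMSO, with final DMSO at most 0.05%. Plates were incubated 24 h at 37 °C and growth read as absorbance at 650 nm. MIC is the concentration giving complete growth inhibition. Three independent runs.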

In assay [6] the test system is Escherichia coli. The assay is described as follows: Antibacterial activity against Escherichia coli CCARM 1356 after 24 hrs by two-fold serial dilution method. The settings on record: CCARM 1356, 24 h. The class given is functional. In a few lines: as §2
For assay [7], the system named is Pseudomonas aeruginosa. Briefly: Antibacterial activity against Pseudomonas aeruginosa 2742 after 24 hrs by two-fold serial dilution method. The settings on record: Pseudomonas aeruginosa, 2742, 24 h. The assay is classed as functional. In a few lines: as §2
Assay [8] relates to Escherichia coli. The assay is described as follows: Ratio of moxifloxacin MIC to compound MIC for Escherichia coli CCARM 1356 after 24 hrs by two-fold serial dilution method. The class given is functional.
Assay [9] deals with Staphylococcus aureus. Briefly: Antibacterial activity against methicillin-resistant Staphylococcus aureus CCARM 3167 after 24 hrs by two-fold serial dilution method. The following applies: CCARM 3167, 24 h. The assay is classed as functional. In a few lines: as §1
Assay [10] relates to Pseudomonas aeruginosa. Briefly: Antibacterial activity against Pseudomonas aeruginosa 2004 after 24 hrs by two-fold serial dilution method. The assay is classed as functional. The settings on record: Pseudomonas aeruginosa, 2004, 24 h. In a few lines:
as §2

Assay [11] relates to Candida albicans. The assay is described as follows: Antifungal activity against Candida albicans 7535 by two-fold serial dilution method. The assay is classed as functional.
Assay [12] has as its system Staphylococcus aureus. Briefly: Antibacterial activity against quinolone-resistant Staphylococcus aureus CCARM 3505 after 24 hrs by two-fold serial dilution method. The assay is classed as functional. The following applies: CCARM 3505, 24 h. In a few lines:
as §1

Assay [13] has as its system Staphylococcus aureus. Briefly: Antibacterial activity against Staphylococcus aureus RN4220 after 24 hrs by two-fold serial dilution method. The assay is classed as functional. The settings on record: RN4220, 24 h. In short, it runs like this:
as §1

Assay [14] has as its system Escherichia coli. The assay is described as follows: Antibacterial activity against Escherichia coli KCTC 1924 after 24 hrs by two-fold serial dilution method. The class given is functional. The settings on record: KCTC 1924, 24 h. In a few lines: as §2
For assay [15], the system named is Salmonella typhimurium. Briefly: Antibacterial activity against Salmonella typhimurium 2421 after 24 hrs by two-fold serial dilution method. The class given is functional, Salmonella enterica subsp. enterica serovar Typhimurium. The following applies: Salmonella enterica, 2421, 24 h. In short, it runs like this:
as §2

The test system of assay [16] is Mus musculus. Briefly: Antiinflammatory activity in mouse assessed as inhibition of xylene-induced ear edema at 50 mg/kg, ip administered 30 mins before xylene challenge relative to control. The assay is classed as functional. In short, it runs like this:
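Mice received compound freshly dissolved in DMSO, 50 mg/kg ip at 0.05 mL/20 g body weight; vehicle controls got DMSO alone. After 30 min, 20 µL xylene was applied to the right ear. After a further 30 min, 7 mm plugs were cut from treated and untreated ears and edema taken as their weight difference. Result is % edema reduction versus vehicle controls.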

By MIC is commonly meant the lowest concentration found to suppress growth. High values mean a less susceptible organism, low ones a more susceptible organism. For orientation: inhibition in vivo means how much of the control response was suppressed.

`Cc1ccc(-c2nn(-c3ccc([N+](=O)[O-])cc3[N+](=O)[O-])cc2/C=N/NC(=N)N)c(C)c1`: the MIC in [1] is 2 µg/mL (≈ 4.73 µM); in assay [2] it was 4 µg/mL (≈ 9.47 µM); in assay [3], 4 µg/mL (≈ 9.47 µM); in [4], 4 µg/mL (≈ 9.47 µM); in assay [5], 4 µg/mL (≈ 9.47 µM); in [6] it was 8 µg/mL (≈ 18.9 µM). Moreover, the MIC in assay [7] was over 64 µg/mL; in assay [9], 2 µg/mL (≈ 4.73 µM); in assay [10], over 64 µg/mL; in [11], 2 µg/mL (≈ 4.73 µM); in assay [12], 2 µg/mL (≈ 4.73 µM); in [13], 2 µg/mL (≈ 4.73 µM). Moreover, the MIC in assay [14] was determined as 2 µg/mL (≈ 4.73 µM); in assay [15] it was 8 µg/mL (≈ 18.9 µM). For the same compound, the Ratio in assay [8] came out at 16. In addition, the inhibition in vivo at 50 mg/kg in [16] was 79.6%.
Regarding `Cc1ccc(-c2nn(-c3ccccc3)cc2/C=N/NC(=N)N)cc1`, the minimum inhibitory concentration (MIC) turned out to be 2 µg/mL (≈ 6.28 µM) in assay [1]; 4 µg/mL (≈ 12.6 µM) in assay [2]; 4 µg/mL (≈ 12.6 µM) in assay [3]; 4 µg/mL (≈ 12.6 µM) in assay [4]; 8 µg/mL (≈ 25.1 µM) in [5]; 8 µg/mL (≈ 25.1 µM) in assay [6]. For the same compound, the MIC in assay [7] stood at 32 µg/mL (≈ 101 µM); in [9], 2 µg/mL (≈ 6.28 µM); in assay [10] it was 16 µg/mL (≈ 50.3 µM); in [11], 2 µg/mL (≈ 6.28 µM); in [12], 4 µg/mL (≈ 12.6 µM); in assay [13], 2 µg/mL (≈ 6.28 µM). The minimal inhibitory concentration (MIC) in [14] is 2 µg/mL (≈ 6.28 µM); in assay [15] it was 8 µg/mL (≈ 25.1 µM). In [8], the Ratio is 16. The inhibition in vivo at 50 mg/kg in assay [16] came out at 86.5%.
For the compound `N=C(N)N/N=C/c1cn(-c2ccccc2)nc1-c1ccc(Br)cc1`, the minimal inhibitory concentration (MIC) was 4 µg/mL (≈ 10.4 µM) in assay [1]; 16 µg/mL (≈ 41.7 µM) in [2]; 4 µg/mL (≈ 10.4 µM) in assay [3]; 8 µg/mL (≈ 20.9 µM) in assay [4]; over 64 µg/mL in assay [5]; over 64 µg/mL in assay [6]. Moreover, the MIC in assay [7] was over 64 µg/mL; in assay [9], 8 µg/mL (≈ 20.9 µM); in assay [10], over 64 µg/mL; in assay [11], 4 µg/mL (≈ 10.4 µM); in assay [12], 16 µg/mL (≈ 41.7 µM); in [13], 4 µg/mL (≈ 10.4 µM). Besides, the MIC in assay [14] is 8 µg/mL (≈ 20.9 µM); in assay [15] it was over 64 µg/mL. The inhibition in vivo at 50 mg/kg in assay [16] amounted to 42.8%.
With `N=C(N)N/N=C/c1cn(-c2ccc([N+](=O)[O-])cc2[N+](=O)[O-])nc1-c1ccccc1Br`, the MIC was 4 µg/mL (≈ 8.45 µM) in assay [1]; 8 µg/mL (≈ 16.9 µM) in [2]; 4 µg/mL (≈ 8.45 µM) in [3]; 8 µg/mL (≈ 16.9 µM) in assay [4]; 16 µg/mL (≈ 33.8 µM) in assay [5]; 16 µg/mL (≈ 33.8 µM) in assay [6]. Also, the MIC in [7] was over 64 µg/mL; in assay [9], 4 µg/mL (≈ 8.45 µM); in assay [10], over 64 µg/mL; in assay [11], 2 µg/mL (≈ 4.23 µM); in assay [12] it was 4 µg/mL (≈ 8.45 µM); in assay [13], 4 µg/mL (≈ 8.45 µM). Also, the minimum inhibitory concentration (MIC) in assay [14] is 4 µg/mL (≈ 8.45 µM); in [15] it was 16 µg/mL (≈ 33.8 µM). For the same compound, in [16], the inhibition in vivo at 50 mg/kg stood at 78.1%.
In the case of `N=C(N)N/N=C/c1cn(-c2ccc([N+](=O)[O-])cc2[N+](=O)[O-])nc1-c1ccccc1F`, the MIC in [1] stood at 4 µg/mL (≈ 9.7 µM); in assay [2], 8 µg/mL (≈ 19.4 µM); in assay [3] it was 8 µg/mL (≈ 19.4 µM); in assay [4], 8 µg/mL (≈ 19.4 µM); in [5], 16 µg/mL (≈ 38.8 µM); in assay [6], 16 µg/mL (≈ 38.8 µM). In addition, the MIC in assay [7] was over 64 µg/mL; in assay [9], 8 µg/mL (≈ 19.4 µM); in assay [10] it was over 64 µg/mL; in assay [11], 4 µg/mL (≈ 9.7 µM); in assay [12] it was 8 µg/mL (≈ 19.4 µM); in assay [13] it was 8 µg/mL (≈ 19.4 µM). The MIC in assay [14] is 8 µg/mL (≈ 19.4 µM); in [15], 16 µg/mL (≈ 38.8 µM). For the same compound, the inhibition in vivo at 50 mg/kg in assay [16] was found to be 87.2%.
Regarding `N=C(N)N/N=C/c1cn(-c2ccc([N+](=O)[O-])cc2[N+](=O)[O-])nc1-c1ccccc1[N+](=O)[O-]`, the minimal inhibitory concentration (MIC) amounted to 8 µg/mL (≈ 18.2 µM) in assay [1]; 32 µg/mL (≈ 72.8 µM) in [2]; 16 µg/mL (≈ 36.4 µM) in assay [3]; 32 µg/mL (≈ 72.8 µM) in assay [4]; 32 µg/mL (≈ 72.8 µM) in [5]; 32 µg/mL (≈ 72.8 µM) in [6]. The MIC in [7] was over 64 µg/mL; in assay [9] it was 16 µg/mL (≈ 36.4 µM); in assay [10] it was over 64 µg/mL; in assay [11], 8 µg/mL (≈ 18.2 µM); in assay [12], 16 µg/mL (≈ 36.4 µM); in assay [13], 16 µg/mL (≈ 36.4 µM). For the same compound, the results for the MIC in assay [14] and in assay [15] were 16 µg/mL (≈ 36.4 µM) and 32 µg/mL (≈ 72.8 µM), respectively. Further, the inhibition in vivo at 50 mg/kg in [16] turned out to be 58.3%.
